{
  "source": "ChEMBL document CHEMBL1221390",
  "about": "“Withaferin A, a cytotoxic steroid from Vassobia breviflora, induces apoptosis in human head and neck squamous cell carcinoma” (J Nat Prod, 2010)",
  "key": {"[1]": {"test": "Induction of apoptosis in human JHU011 cells assessed as early apoptotic cells at 5 uM after 24 hrs by FITC-conjugated annexin V and propidium iodide staining-based flow cytometry", "format": "functional", "summary_of_the_method": "(§1)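 Cells given 5.0 μM for 24 h, harvested, and co-stained at 1×10⁶ cells/mL with annexin V-FITC and PI. Annexin binding buffer added before flow cytometry. Annexin V only scored as early apoptosis, annexin V+PI as late apoptosis, PI only as necrosis. Triplicate; t-test.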"}, "Homo sapiens [2]": {"organism": "Homo sapiens", "test": "Induction of apoptosis in human MDA1986 cells assessed as induction of PRAP cleavage at 1 to 6 uM after 24 hrs by Western blot analysis", "format": "functional, cell-based", "summary_of_the_method": "(§2)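 Cells exposed to increasing concentrations for 24 h, lysed in NP-40/Tris pH 7.5 buffer with protease inhibitors, NaF and orthovanadate. Equal protein run on SDS-PAGE, transferred to nitrocellulose. Probed overnight at 4 °C for uncleaved caspase 3 (pro-form) and uncleaved/cleaved PARP; HRP secondary 1 h at room temperature.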"}, "[3]": {"test": "Cytotoxicity against human JHU011 cells after 72 hrs by MTS assay", "format": "functional, cell-based", "settings": "JHU011, 72 h", "summary_of_the_method": "(§3)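 Seeded at 2×10³ cells/well, left 24 h, then exposed to serial dilutions in medium (from DMSO stock; vehicle controls <0.1% DMSO v/v) for 72 h. MTS added, 3 h at 37 °C, 5% CO₂, absorbance 490 nm. Viability expressed relative to medium-only control; IC50 read from viability–concentration curves. Triplicate; cisplatin positive control.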"}, "JHU011 [4]": {"tested_on": "JHU011", "test": "Induction of apoptosis in human JHU011 cells assessed as decrease in procaspase-3 level at 1 to 6 uM after 24 hrs by Western blot analysis", "format": "functional, cell-based", "summary_of_the_method": "as §2"}, "[5]": {"test": "Induction of cell cycle arrest in human UM-SCC2 cells assessed as accumulation at G2/M phase at 3 uM after 24 hrs by flow cytometry", "format": "functional", "summary_of_the_method": "(§4)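 Treated 24 h with 3.0 μM or DMSO vehicle. Cells trypsinized; 1×10⁶ washed in 0.9% NaCl and fixed 30 min at room temperature in cold 70% ethanol/0.9% NaCl. Stained with PI (50 μg/mL in PBS) 30 min, then DNase-free RNase (1 mg/mL) 30 min. Phase distribution (sub-G0, G0/G1, S, G2/M) by flow cytometry.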"}, "[6]": {"biological_target": "RAC-alpha serine/threonine-protein kinase (Homo sapiens) (UniProt P31749)", "sequence (P31749 whole entry)": "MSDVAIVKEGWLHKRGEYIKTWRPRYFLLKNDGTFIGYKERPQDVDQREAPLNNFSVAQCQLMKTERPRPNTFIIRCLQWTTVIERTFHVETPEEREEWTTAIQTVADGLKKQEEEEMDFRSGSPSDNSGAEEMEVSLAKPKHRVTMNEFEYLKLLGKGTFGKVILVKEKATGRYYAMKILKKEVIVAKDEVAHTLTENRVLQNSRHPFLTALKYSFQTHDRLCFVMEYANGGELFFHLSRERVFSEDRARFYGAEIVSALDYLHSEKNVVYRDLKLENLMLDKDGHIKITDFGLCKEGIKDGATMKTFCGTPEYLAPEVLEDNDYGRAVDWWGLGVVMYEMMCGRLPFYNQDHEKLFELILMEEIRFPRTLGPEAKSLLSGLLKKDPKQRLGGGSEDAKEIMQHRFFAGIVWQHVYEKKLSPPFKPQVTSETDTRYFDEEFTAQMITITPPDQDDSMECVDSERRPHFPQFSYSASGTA", "test": "Inhibition of Akt phosphorylation in human UM-SCC2 cells after 24 hrs by Western blot analysis", "format": "cell-based", "summary_of_the_method": "(§5)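 Increasing concentrations for 24 h. NP-40 lysates (with NaF and orthovanadate) cleared at 14,000 × g, equal protein separated by SDS-PAGE and blotted. Probed for phospho-Akt (Ser473), total Akt, phospho-ERK1/2 and total ERK; β-actin loading control. Primary antibody overnight at 4 °C, HRP secondary 1 h.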"}, "Homo sapiens [7]": {"organism": "Homo sapiens", "test": "Induction of apoptosis in human MDA1986 cells assessed as increase in early apoptotic cells at 5 uM after 24 hrs by FITC-conjugated annexin V and propidium iodide staining-based flow cytometry", "format": "functional, cell-based", "summary_of_the_method": "as §1"}, "[8]": {"biological_target": "T1, Mitogen-activated protein kinase; ERK1/ERK2 (Homo sapiens) (UniProt P27361+P28482)", "T1 sequence (P27361 whole entry, looked up)": "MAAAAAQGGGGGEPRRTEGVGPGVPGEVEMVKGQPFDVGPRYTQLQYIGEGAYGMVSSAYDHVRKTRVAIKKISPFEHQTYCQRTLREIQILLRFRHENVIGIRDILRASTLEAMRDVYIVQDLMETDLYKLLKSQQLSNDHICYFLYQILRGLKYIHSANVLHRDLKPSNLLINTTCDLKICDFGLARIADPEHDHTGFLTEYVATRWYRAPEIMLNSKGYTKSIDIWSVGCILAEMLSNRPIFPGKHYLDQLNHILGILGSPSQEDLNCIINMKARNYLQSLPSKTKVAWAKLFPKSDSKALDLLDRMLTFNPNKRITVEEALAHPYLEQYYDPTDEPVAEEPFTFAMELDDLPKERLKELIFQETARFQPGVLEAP", "T1 sequence (P28482 whole entry, looked up)": "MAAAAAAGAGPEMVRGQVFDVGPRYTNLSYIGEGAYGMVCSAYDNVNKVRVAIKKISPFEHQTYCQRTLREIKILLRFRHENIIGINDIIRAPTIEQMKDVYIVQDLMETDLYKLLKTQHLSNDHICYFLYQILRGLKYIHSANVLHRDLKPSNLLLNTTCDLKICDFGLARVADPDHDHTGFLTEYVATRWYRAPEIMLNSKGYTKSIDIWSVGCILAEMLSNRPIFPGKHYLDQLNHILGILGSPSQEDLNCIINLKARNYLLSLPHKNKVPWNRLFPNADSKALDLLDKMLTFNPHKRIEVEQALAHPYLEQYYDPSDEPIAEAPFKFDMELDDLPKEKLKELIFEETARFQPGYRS", "test": "Inhibition of ERK1/2 phosphorylation in human UM-SCC2 cells at 0.1 to 5 uM after 24 hrs by Western blot analysis", "format": "cell-based", "summary_of_the_method": "as §5"}, "[9]": {"test": "Cytotoxicity against human JMAR cells after 72 hrs by MTS assay", "format": "functional, cell-based", "summary_of_the_method": "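Cells seeded at 2×10³ per well, grown 24 h, then given serial concentrations (DMSO stock diluted in medium; vehicle controls <0.1% v/v DMSO) for 72 h. MTS added, 3 h at 37 °C, 5% CO₂, absorbance at 490 nm. Viability as fraction of medium-only control; IC50 from viability–concentration curves; triplicate, means of three independent experiments. Cisplatin positive control.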"}, "[10]": {"biological_target": "T1, Mitogen-activated protein kinase; ERK1/ERK2 (Homo sapiens)", "test": "Inhibition of ERK1/2 phosphorylation in human JMAR cells at 0.1 to 5 uM after 24 hrs by Western blot analysis", "format": "cell-based", "summary_of_the_method": "as §5"}, "[11]": {"biological_target": "T1, Mitogen-activated protein kinase; ERK1/ERK2 (Homo sapiens)", "test": "Inhibition of ERK1/2 phosphorylation in human JMAR cells assessed as effect on total protein level at 0.1 to 5 uM after 24 hrs by Western blot analysis", "format": "cell-based", "summary_of_the_method": "as §5"}, "[12]": {"biological_target": "RAC-alpha serine/threonine-protein kinase (Homo sapiens) (UniProt P31749)", "test": "Inhibition of Akt in human JMAR cells assessed as decrease in total protein level at 0.1 to 5 uM after 24 hrs by Western blot analysis", "format": "cell-based", "summary_of_the_method": "as §5"}, "[13]": {"test": "Induction of cell cycle arrest in human MDA1986 cells assessed as accumulation at subG0 phase at 3 uM after 24 hrs by flow cytometry", "format": "functional", "summary_of_the_method": "as §4"}, "[14]": {"biological_target": "RAC-alpha serine/threonine-protein kinase (Homo sapiens) (UniProt P31749)", "test": "Inhibition of Akt in human JHU011 cells assessed as decrease in total protein level at 0.1 to 5 uM after 24 hrs by Western blot analysis", "format": "cell-based", "summary_of_the_method": "as §5"}, "[15]": {"biological_target": "RAC-alpha serine/threonine-protein kinase (Homo sapiens) (UniProt P31749)", "test": "Inhibition of Akt in human UM-SCC2 cells assessed as decrease in total protein level at 0.1 to 5 uM after 24 hrs by Western blot analysis", "format": "cell-based", "summary_of_the_method": "as §5"}, "[16]": {"test": "Cytotoxicity against human UM-SCC2 cells after 72 hrs by MTS assay", "format": "functional, cell-based", "settings": "UM-SCC2, 72 h", "summary_of_the_method": "as §3"}, "MDA1986": {"tested_on": "MDA1986", "test": "Induction of apoptosis in human MDA1986 cells assessed as increase in non-viable necrotic cells at 5 uM after 24 hrs by FITC-conjugated annexin V and propidium iodide staining-based flow cytometry", "format": "functional, cell-based", "summary_of_the_method": "as §1"}, "UM-SCC2 [17]": {"tested_on": "UM-SCC2", "test": "Induction of apoptosis in human UM-SCC2 cells assessed as increase in late non-viable necrotic cells at 5 uM after 24 hrs by FITC-conjugated annexin V and propidium iodide staining-based flow cytometry", "format": "functional, cell-based", "summary_of_the_method": "as §1"}, "JHU011 [18]": {"tested_on": "JHU011", "test": "Induction of apoptosis in human JHU011 cells assessed as induction of PRAP cleavage after 24 hrs by Western blot analysis", "format": "functional, cell-based", "summary_of_the_method": "as §2"}, "[19]": {"test": "Induction of cell cycle arrest in human JHU011 cells assessed as accumulation at G2/M phase at 3 uM after 24 hrs by flow cytometry", "format": "functional", "summary_of_the_method": "as §4"}, "UM-SCC2 [20]": {"tested_on": "UM-SCC2", "test": "Induction of apoptosis in human UM-SCC2 cells assessed as increase in early apoptotic cells at 5 uM after 24 hrs by FITC-conjugated annexin V and propidium iodide staining-based flow cytometry", "format": "functional, cell-based", "summary_of_the_method": "as §1"}, "[21]": {"biological_target": "T1, Mitogen-activated protein kinase; ERK1/ERK2 (Homo sapiens)", "test": "Inhibition of ERK1/2 phosphorylation in human JHU011 cells assessed as effect on total protein level at 0.1 to 5 uM after 24 hrs by Western blot analysis", "format": "cell-based", "summary_of_the_method": "as §5"}, "JHU011 [22]": {"tested_on": "JHU011", "test": "Induction of apoptosis in human JHU011 cells assessed as increase in non-viable necrotic cells at 5 uM after 24 hrs by FITC-conjugated annexin V and propidium iodide staining-based flow cytometry", "format": "functional, cell-based", "summary_of_the_method": "as §1"}},
  "note": "pIC50: −log10 of the molar value. The source made the active and inactive calls. The rule behind the calls is not given here.",
  "data": [
    {"smiles": "CC1=C(CO)C(=O)O[C@@H]([C@@H](C)[C@H]2CC[C@H]3[C@@H]4C[C@H]5O[C@]56[C@@H](O)C=CC(=O)[C@]6(C)[C@H]4CC[C@]23C)C1", "note": "[WITHAFERIN A]", "values": [
      {"measurement": "Activity", "setting": "[1]", "result": 14.8, "unit": "%"},
      {"measurement": "Activity", "setting": "Homo sapiens [2]", "result": "Active"},
      {"measurement": "pIC50", "setting": "[3]", "result": 5.66},
      {"measurement": "Activity", "setting": "JHU011 [4]", "result": "Active"},
      {"measurement": "Activity", "setting": "[5]", "result": 36, "unit": "%"},
      {"measurement": "inhibition", "setting": "[6]", "result": "Dose-dependent effect"},
      {"measurement": "Activity", "setting": "Homo sapiens [7]", "result": "inactive"},
      {"measurement": "inhibition", "setting": "[8]", "result": "Active"},
      {"measurement": "pIC50", "setting": "[9]", "result": 5.70},
      {"measurement": "inhibition", "setting": "[10]", "result": "inactive"},
      {"measurement": "inhibition", "setting": "[11]", "result": "inactive"},
      {"measurement": "inhibition", "setting": "[12]", "result": "Active"},
      {"measurement": "Activity", "setting": "[13]", "result": 8, "unit": "%"},
      {"measurement": "inhibition", "setting": "[14]", "result": "Active"},
      {"measurement": "inhibition", "setting": "[15]", "result": "Active"},
      {"measurement": "pIC50", "setting": "[16]", "result": 6.30},
      {"measurement": "Activity", "setting": "MDA1986", "result": "inactive"},
      {"measurement": "Activity", "setting": "UM-SCC2 [17]", "result": "Active"},
      {"measurement": "Activity", "setting": "JHU011 [18]", "result": "Dose-dependent effect"},
      {"measurement": "Activity", "setting": "[19]", "result": 34, "unit": "%"},
      {"measurement": "Activity", "setting": "UM-SCC2 [20]", "result": "Active"},
      {"measurement": "inhibition", "setting": "[21]", "result": "inactive"},
      {"measurement": "Activity", "setting": "JHU011 [22]", "result": "inactive"}
    ]}
  ]
}
